In PubChem BioAssay AID493249 (Broad Institute, 2011):
Several values for one entry are separate records, joined by “and”; a condition that tells them apart may be missing. Equal entries are not always repeated. Activity calls are given as the source filed them.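 The calls were made as follows: active = compounds lowering cell viability with a fitted IC50 within ten times their top tested dose; inconclusive = flat viability loss of 30 to 70 percent, or poor fit; inactive = the rest.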

What was measured:
[1] = viability of U2OS HRE-luciferase line – cell-based, dry powder, set 7, cytotoxicity control for HIF pathway activator project, dose response (AID 493249); settings: U2OS HRE-luc cells, viability toxicity counter-screen, CellTiter-Glo; at 38 µM (top of the series)
How it was run: (§1)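 measured by = CellTiter-Glo luminescence | assay system = human osteosarcoma U2OS cells stably expressing 3×HRE-luciferase reporter | medium = phenol red-free DMEM, 10% FBS, no hygromycin | incubation = 24 h cell attachment, then 24 h compound exposure, 37 °C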

[2] = test system: U2OS HRE-luc cells, viability toxicity counter-screen, CellTiter-Glo; test: as above
How it was run: as §1

SMILES	activity change, negative = toxicity [1]	IC50 [2]
Cc1ccc(CNC(=O)c2cc(-c3ccccc3)on2)cc1	1.57% (inactive)	–
O=C(NC1Cc2ccccc2C1)c1cc(-c2ccccc2)on1	-13.3% (inactive)	–
O=C(Nc1ncc(-c2ccccc2)o1)c1cc(-c2ccccc2)on1	1.41% (inactive)	–
O=C(Nc1cn2ccccc2n1)c1cc(-c2ccccc2)on1	-3.68% (inactive)	–
OCCCNc1nc(-c2ccccn2)nnc1-c1ccccc1	4.98% (inactive)	–
O=C(NCCCCO)c1cc(-c2ccccc2)on1	-16.3% (inactive)	–
Cc1cccc(Nc2nc(-c3ccccn3)nnc2-c2ccccc2)n1	-12.6% (inactive)	–
c1ccc(-c2cnc(Nc3nc(-c4ccccn4)nnc3-c3ccccc3)s2)cc1	1.53% (inactive)	–
Oc1ccc(CNC2Cc3ccccc3C2)c2cccnc12	0.726% (inactive)	–
c1ccc(-c2nnc(-c3ccccn3)nc2N2CCC(c3ccccc3)C2)cc1 (centres undefined)	-24.1% (inactive)	–
O=C(NCCN1CCCCC1)c1cc(-c2ccccc2)on1	–	> 38 µM (inactive)
O=C(Nc1cnc2ccccc2c1)c1cc(-c2ccccc2)on1	0.164% (inactive)	–
c1ccc(-c2csc(Nc3nc(-c4ccccn4)nnc3-c3ccccc3)n2)cc1	–	> 38 µM (inactive)
Cc1ccc(NC(=O)c2cc(-c3ccccc3)on2)cn1	-11.1% (inactive)	–
Cn1c(-c2ccccc2)cnc1NC(=O)c1cc(-c2ccccc2)on1	-8.92% (inactive)	–
Cc1ccccc1CNC(=O)c1cc(-c2ccccc2)on1	-4.19% (inactive)	–
Oc1ccc(CNC2CCc3ccccc32)c2cccnc12 (centres undefined)	-17.9% (inactive)	–
Oc1ccc(CN2CCC(Cc3ccccc3)CC2)c2cccnc12	-14.5% (inactive)	–
O=C(Nc1ncc2ccccc2n1)c1cc(-c2ccccc2)on1	-4.1% (inactive)	–
Cc1ccc(CNc2nc(-c3ccccn3)nnc2-c2ccccc2)cc1	-15.4% (inactive)	–
c1ccc(-c2nnc(-c3ccccn3)nc2NCCN2CCOCC2)cc1	-9.28% (inactive)	–
c1ccc(-c2nnc(-c3ccccn3)nc2NCC2CCCCC2)cc1	-26% (inactive)	–
N#CC1(c2ccccc2)CCN(Cc2ccc(O)c3ncccc23)CC1	7.2% (inactive)	–
CC(C)(C)CCNc1nc(-c2ccccn2)nnc1-c1ccccc1	-13% (inactive) and -32.8% (inactive)	–
O=C(NCC1CC1)c1cc(-c2ccccc2)on1	-6.03% (inactive)	–
Cc1cccc(CNc2nc(-c3ccccn3)nnc2-c2ccccc2)c1	-16.7% (inactive)	–
CN1CCN(c2nc(-c3ccccn3)nnc2-c2ccccc2)CC1	-13.4% (inactive)	–

SMILES	activity change, negative = toxicity [1]	IC50 [2]
OCC1CCN(Cc2ccc(O)c3ncccc23)CC1	-25% (inactive)	–
CN(C)c1nc(-c2ccccn2)nnc1-c1ccccc1	2.11% (inactive)	–
C[C@@H](Nc1nc(-c2ccccn2)nnc1-c1ccccc1)c1ccccc1	-13.6% (inactive)	–
CCCCNC(=O)c1cc(-c2ccccc2)on1	-11.5% (inactive)	–
O=C(NC1CCc2ccccc2C1)c1cc(-c2ccccc2)on1 (centres undefined)	-10.6% (inactive)	–
Oc1ccc(CN2CCc3ccccc3C2)c2cccnc12	-16.2% (inactive)	–
c1ccc(-c2nnc(-c3ccccn3)nc2Nc2nc3ccccc3s2)cc1	–	> 38 µM (inactive)
Cn1c(-c2ccccc2)cnc1Nc1nc(-c2ccccn2)nnc1-c1ccccc1	–	34.8 µM
Cc1cccc(CNC(=O)c2cc(-c3ccccc3)on2)c1	-1.11% (inactive)	–
c1ccc(-c2nnc(-c3ccccn3)nc2NCc2ccccn2)cc1	–	> 38 µM (inactive)
Oc1ccc(CN2CCC3CCCCC3C2)c2cccnc12 (centres undefined)	–	> 38 µM (inactive)
c1ccc(-c2nnc(-c3ccccn3)nc2NCc2cccnc2)cc1	40.2% (inactive)	–
c1ccc(-c2nnc(-c3ccccn3)nc2N2CCC(N3CCOCC3)CC2)cc1	–	> 38 µM (inactive)
O=C(c1cc(-c2ccccc2)on1)N1CCc2cccnc21	-7.75% (inactive)	–
CC(Nc1nc(-c2ccccn2)nnc1-c1ccccc1)c1ccccc1 (centres undefined)	0.427% (inactive)	–
O=C(NCCN1CCOCC1)c1cc(-c2ccccc2)on1	-16.1% (inactive)	–
c1ccc(-c2nnc(-c3ccccn3)nc2NCCc2ccccn2)cc1	4.22% (inactive)	–
O=C(c1cc(-c2ccccc2)on1)N1CCC(N2CCOCC2)CC1	-9.91% (inactive)	–
O=C(Nc1nc2ccccc2s1)c1cc(-c2ccccc2)on1	-1.46% (inactive)	–
c1ccc(-c2cccc(CNc3nc(-c4ccccn4)nnc3-c3ccccc3)c2)cc1	-2.36% (inactive)	–
c1ccc(-c2nnc(-c3ccccn3)nc2N2CCC(C3CCCCC3)C2)cc1 (centres undefined)	14.5% (inactive)	–
O=C(NCCCN1CCOCC1)c1cc(-c2ccccc2)on1	0.736% (inactive)	–
Cc1ccccc1CNc1nc(-c2ccccn2)nnc1-c1ccccc1	-17.6% (inactive)	–
O=C(NCC1CCCCC1)c1cc(-c2ccccc2)on1	0.869% (inactive)	–
O=C(Nc1ccc2ccccc2n1)c1cc(-c2ccccc2)on1	9.02% (inactive)	–
c1ccc(-c2nnc(-c3ccccn3)nc2N2CCN(c3ccncc3)CC2)cc1	–	> 38 µM (inactive)
c1ccc(-c2nnc(-c3ccccn3)nc2NCC2CC2)cc1	8.28% (inactive)	–

SMILES	activity change, negative = toxicity [1]	IC50 [2]
COc1cccc(CNc2nc(-c3ccccn3)nnc2-c2ccccc2)c1	-14.9% (inactive)	–
c1ccc(CCNc2nc(-c3ccccn3)nnc2-c2ccccc2)cc1	-5.99% (inactive)	–
O=C(NCc1ccccc1)c1cc(-c2ccccc2)on1	-7.7% (inactive)	–
CN(C)CCNC(=O)c1cc(-c2ccccc2)on1	14.4% (inactive)	–
c1ccc(-c2nnc(-c3ccccn3)nc2NCC2CCOCC2)cc1	20.8% (inactive)	–
O=C(c1cc(-c2ccccc2)on1)N1CCN(c2ccncc2)CC1	–	> 38 µM (inactive)
CN1CCN(C(=O)c2cc(-c3ccccc3)on2)CC1	3.42% (inactive)	–
CC1CN(Cc2ccc(O)c3ncccc23)CC(C)O1 (centres undefined)	–	> 38 µM (inactive)
c1ccc(-c2nnc(Nc3nc(-c4ccccn4)nnc3-c3ccccc3)s2)cc1	–	> 38 µM (inactive)
O=C(Nc1nc(-c2ccccc2)cs1)c1cc(-c2ccccc2)on1	13.9% (inactive)	–
COc1ccccc1N1CCN(Cc2ccc(O)c3ncccc23)CC1	-18.6% (inactive)	–
Cc1cccc(NC(=O)c2cc(-c3ccccc3)on2)n1	-0.352% (inactive)	–
Cn1c(NC(=O)c2cc(-c3ccccc3)on2)nc2ccccc21	-0.865% (inactive)	–
CC(C)(C)OC(=O)N1CCN(Cc2ccc(O)c3ncccc23)CC1	6.17% (inactive)	–
O=C(c1cc(-c2ccccc2)on1)N1CCC(N2CCCC2)CC1	-8.3% (inactive)	–
c1ccc(-c2nnc(-c3ccccn3)nc2NCCCN2CCOCC2)cc1	11% (inactive)	–
C=CCNc1nc(-c2ccccn2)nnc1-c1ccccc1	3.09% (inactive)	–
CC(C)(C)CCNC(=O)c1cc(-c2ccccc2)on1	-7.02% (inactive)	–
Clc1cccc(CNc2nc(-c3ccccn3)nnc2-c2ccccc2)c1	2.17% (inactive)	–
OCC1CCN(c2nc(-c3ccccn3)nnc2-c2ccccc2)CC1	-13.9% (inactive)	–
O=C(NCCCO)c1cc(-c2ccccc2)on1	-3.27% (inactive)	–
O=C(c1cc(-c2ccccc2)on1)N1CCC(CO)CC1	1.17% (inactive)	–
COc1ccc(CNc2nc(-c3ccccn3)nnc2-c2ccccc2)cc1	-2.05% (inactive)	–
O=C(NCCCn1ccnc1)c1cc(-c2ccccc2)on1	-7.78% (inactive)	–
O=C(Nc1nnc(-c2ccccc2)s1)c1cc(-c2ccccc2)on1	-7.07% (inactive)	–
